This is a sample that favours compounds with a hit; in the whole collection about 1.4% have one here.
HIV Env fusion: blocks HIV Env-driven cell-cell fusion; HeLa-JRFL Env/CEM21 cell fusion, luciferase; inhibition, % at 12.3 µM; actives 1.1% (n = 360,000);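 active = mean replicate inhibition score of at least 50 and every replicate individually at or above 50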;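 note: 0% = plate neutral controls and 100% = maraviroc near 300 nM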
PDI turbidity: blocks human protein disulfide isomerase activity; actives 0.052% (n = 350,000); P07237; AID 588391; PDI insulin aggregation turbidity, A650, 90 min; inhibition, % at 10 µM;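 active = mean inhibition across replicates of 30% or more, whatever share of single replicates reach that level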
Target sequence (P07237 whole entry, looked up): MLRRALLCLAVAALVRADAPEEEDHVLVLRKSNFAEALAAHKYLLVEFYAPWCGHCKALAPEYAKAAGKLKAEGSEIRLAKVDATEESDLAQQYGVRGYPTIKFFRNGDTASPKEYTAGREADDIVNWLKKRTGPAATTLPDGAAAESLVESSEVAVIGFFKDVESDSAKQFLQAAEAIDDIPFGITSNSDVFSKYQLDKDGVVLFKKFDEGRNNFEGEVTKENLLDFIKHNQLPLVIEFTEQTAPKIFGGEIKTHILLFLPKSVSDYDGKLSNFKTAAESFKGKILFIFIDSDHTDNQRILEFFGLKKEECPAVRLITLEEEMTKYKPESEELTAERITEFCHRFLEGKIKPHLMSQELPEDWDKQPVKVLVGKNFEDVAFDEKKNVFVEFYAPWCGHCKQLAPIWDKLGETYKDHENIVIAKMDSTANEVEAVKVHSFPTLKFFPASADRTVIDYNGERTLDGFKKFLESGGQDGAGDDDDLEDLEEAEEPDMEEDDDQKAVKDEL
GSIS activator: GLuc luminescence reporter in INS-1E cells, primary screen for activators of glucose-dependent secretion of insulin. actives 0.61% (n = 370,000). INS-1E GLuc reporter insulin secretion, 2-3 h. activation, % at 16.6 µM;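 active = lowest replicate activation of at least 40%, so every replicate reaches that level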;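 note: 0% = median of neutral control wells and 100% = median of IBMX positive control wells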
FN deposition inh: fibronectin deposition inhibition; inhibition, % at 12.6 µM; actives 0.086% (n = 350,000); AH1F fibroblasts, Alexa488-fibronectin deposition fluorescence, overnight;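 active = mean inhibition across replicates of 30% or more, regardless of how many single replicates reach that level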;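 note: positive control wells lacked labelled fibronectin entirely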
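Assay system: AH1F fibroblasts / Quantity: 10000 cells per well / Medium: DMEM plus 2% serum, read in PBS / Reagent: labelled fibronectin 24 nM / Dosing: single dose, pinned / Times: 1 h cell attachment, overnight exposure to compound and label / Signal: fluorescence, ex 485 nm, em 525 nm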
ERp5 inh: blocks human ERp5 reductase activity on insulin | inhibition, % at 9.99 µM | Q15084 | actives 0.05% (n = 350,000) | ERp5 insulin aggregation, absorbance 650 nm, 90 min;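 active = mean replicate inhibition above about 25%, with every replicate also reaching it, limit read from the data, passing the limit was not always enough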
* hit, by the source's call; ? = inconclusive; nt = not tested or not shown; [ ] = dose if it differs, or a comment.

SMILES	HIV Env fusion	PDI turbidity	GSIS activator	FN deposition inh	ERp5 inh
COc1cc(CNc2ccc3[nH]c(=O)[nH]c3c2)ccc1OCc1c(F)cccc1Cl	-25	7	32	1	3
CCOC(=O)[C@H]1[C@H]2COc3ccc(Br)cc3[C@@H]2N2C(=O)c3ccc(C)cc3NC(=O)[C@@]12C	-243	1	-7	-1	8
O=c1[nH]nc(-c2cccs2)c2ccccc12	-8	4	172*	6	-4
COc1ccc(CCN2C(=S)NC3CC2(C)Oc2ccc([N+](=O)[O-])cc23)cc1OC (stereo not given)	59*	-9	nt	4	nt
COC(=O)c1c(NC(=O)CN2CCC3(O)CCCCC3C2c2ccc(F)cc2)sc(C)c1C (stereo not given)	-15	-3	-4	5	nt
CCC(=O)Nc1ccc2c(c1)C(=O)N(C)[C@H]1CC[C@@H](CC(=O)NCC3CC3)O[C@H]1CO2	2[16.7 µM]	nt	3	-6	36*
CC1(Cc2ccccc2OC(F)(F)F)C(=O)Nc2ccc(S(=O)(=O)NC3CCCCC3)cc21 (stereo not given)	55	-1	-38	-3	-6
COc1ccc(OCC(=O)NNC(=O)Cn2c(=O)cnc3ccccc32)cc1	-4	6	76*	nt	-5
COc1cccc(C#Cc2ccc([C@H]3[C@H](C#N)N(C(=O)C4CCC4)[C@H]3CO)cc2)c1	-11[16.7 µM]	nt	12	-1	-1
C[C@H](CO)N1C[C@H](C)[C@@H](CN(C)Cc2ccc(C(=O)Nc3ccccc3N)cc2)Oc2ccc(NS(=O)(=O)c3ccc(F)cc3)cc2C1=O	21[16.7 µM]	nt	10	-10	15
N#Cc1ccc(-c2ccc3c(c2)[C@@H]2[C@@H](CCN2S(=O)(=O)c2cccc(F)c2)[C@@H](CO)N3)cc1	nt	nt	23	35*	-3
O=C1c2cccc(NCCNCCO)c2C(=O)c2cccc(NCCNCCO)c21	59*	-3	6	3	6
N=c1n(CCN2CCCCC2)c2ccccc2n1CC(O)COc1ccccc1 (stereo not given)	nt	-2	42*	nt	nt
COc1ccc(CCNC(=O)CCCc2ccccc2)cc1OC	4	-2	55*	10	2
COc1ccc(C2c3ccc(O)cc3Oc3ncn(Cc4ccco4)c(=N)c32)cc1OC (stereo not given)	17	33*	0	-5	5
CCCN(C)C[C@@H]1Oc2cc(C#Cc3cccc(F)c3)ccc2S(=O)(=O)N([C@@H](C)CO)C[C@H]1C	12[16.7 µM]	nt	-8	8	0
O=C(C1CCOCC1)N1C[C@H]2[C@@H](c3ccccc31)[C@H](CO)N2C(=O)Nc1cccc(F)c1	nt	nt	-20	7	0
O=C(O)CCNc1ccc(NCCC(=O)O)c2c1C(=O)c1ccccc1C2=O	22	3	-6	3	-2
O=C(Nc1ccc(F)cc1)Nc1ccc2c(c1)[C@H]1C[C@@H](CC(=O)N3CCCCC3)O[C@H](CO)[C@H]1O2	83*[16.7 µM]	nt	-2	-2	nt
C#CCNC(=O)C1=C[C@H](C(C)(C)C)C[C@H](OCc2ccc(CO)cc2)O1	-1	3	4	6	4
O=C(CSc1nnc(Cc2ccccc2)n1Cc1ccco1)NC12CC3CC(CC(C3)C1)C2	58*	9	nt	nt	nt
Cc1ccc(-n2ncc3c(NCc4cccnc4)ncnc32)c(C)c1	58*	-6	-23	-12	nt
CCc1nc(NCc2ccco2)c2oc3ccccc3c2n1	nt	3	nt	nt	nt
CCOC(=O)c1c(NC(=O)CSc2nc3c(c(=O)n(C)c(=O)n3C)n2C(C)C)sc(C)c1C	5	5	13	-6	nt
COC(=O)C[C@H]1CC[C@@H]2[C@H](COc3ccc(NC(=O)c4cc(F)cc(F)c4)cc3C(=O)N2C)O1	18[16.7 µM]	nt	-3	-2	nt
SMILES	HIV Env fusion	PDI turbidity	GSIS activator	FN deposition inh	ERp5 inh
NC(=O)c1ccsc1NC(=O)CSc1ncnc2sccc12	-1	12	57*	3	4
Cc1ccccc1-c1cnc2c(c1)C(=O)N([C@H](C)CO)C[C@H](C)[C@@H](CN(C)Cc1cncnc1)O2	6[16.7 µM]	nt	2	nt	2
Cc1oc(-c2cccc(Cl)c2)nc1CN1CCCC(C(=O)NC(C)c2ccc3c(c2)OCCO3)C1 (stereo not given)	84*	nt	-24	12	0
CCN(CC)CCCn1c2c(c(SCC(=O)Nc3cc(C)cc(C)c3)nc1=O)CCC2	-1	0	nt	3	-1
CCCN1C[C@H](C)[C@H](OC)CN(C)C(=O)c2ccc(NC(=O)Nc3ccccc3F)cc2OC[C@@H]1C	nt	nt	-5	nt	12
C[C@H](CO)N1C[C@H](C)[C@H](CN(C)Cc2ccc(C(F)(F)F)cc2)OCCCC[C@H](C)Oc2ccc(NC(=O)Cc3ccccc3)cc2C1=O	72*[16.7 µM]	nt	-14	nt	0
C[C@@H]1CCCCO[C@H](CN(C)Cc2ccccc2)[C@@H](C)CN([C@@H](C)CO)C(=O)c2cc(NC(=O)Nc3ccc(C(F)(F)F)cc3)ccc2O1	88*[16.7 µM]	nt	26	4	1
Cn1nc(C(C)(C)C)cc1NC(=O)C1(C)CCN1C(=O)CCc1ccccc1 (stereo not given)	10	-1	nt	1	1
C[C@H]1CCCCO[C@H](CN(C)C(=O)Nc2ccc(C(F)(F)F)cc2)[C@@H](C)CN([C@@H](C)CO)C(=O)c2cc(NC(=O)Cc3ccccc3)ccc2O1	66*[16.7 µM]	nt	2	-6	nt
COc1ccc2c3c([nH]c2c1)[C@H](CO)N(Cc1ccc(Cl)cc1)CC31CN(Cc2nccs2)C1	nt	nt	7	nt	10
O=P(OC1CCCCC1)(OC1CCCCC1)C(O)c1c(Cl)cccc1Cl (stereo not given)	59*	2	nt	-15	nt
CC(=O)Nc1ccc(NC(=O)CNC(=O)c2sc3ccccc3c2Cl)cc1	-1	12	9	2	-4
COc1ccc2c(c1)OC[C@H]1[C@H]2N2C(=O)CN(Cc3ccc(C)cc3)C(=O)[C@@]2(C)[C@H]1c1ccccc1	87*	3	2	2	-1
COc1cc2c(cc1OC)C(c1cccc([N+](=O)[O-])c1)NC(=O)C2 (stereo not given)	1	3	70*	-36	?
COC(=O)[C@@]1(Cc2ccccc2N=[N+]=[N-])COC(c2ccc(OCCCO)cc2)=N1	15[16.7 µM]	nt	nt	nt	-4
CC(=O)Nc1nc(NCc2ccccc2Cl)n(-c2ccccc2)n1	-6	-13	77*	1	1
COC(=O)c1c(NC(=O)CN2CCN(c3ccccc3Cl)CC2)sc(C)c1C	13	-3	4	34*	nt
CCCCn1c(O)c(/C=C2\C=NN=C2c2ccccc2)sc1=S	nt	-7	119*	nt	nt
COc1cc(/C=C2/C(=O)CNC2=O)ccc1O	-68	13	13	2	nt
COc1ccc(S(=O)(=O)N2CCCCCC2)cc1NC(=O)CN(C)Cc1ccc2c(c1)OCO2	58*	-12	-11	15	-1
CCc1nnc(N2C(=O)c3ccccc3C2(O)c2ccccc2)s1 (stereo not given)	-7	-4	42*	-9	-2
O=C1NC[C@H](Cc2ccc(O)cc2)N(CC2CCCCC2)C1=O	-19	34*	22	-11	6
C[C@@H]1CCCCO[C@@H](CN(C)C(=O)Nc2ccc(F)cc2)[C@H](C)CN([C@@H](C)CO)C(=O)c2cc(NS(=O)(=O)c3ccc(F)cc3)ccc2O1	-73[16.7 µM]	nt	13	9	nt
